UHRF1 binding: blocks human UHRF1 binding to methylated DNA | inhibition, % at 4.4 µM | AID 687016 | Q96T88 | UHRF1 binding to methylated oligo, TR-FRET | hit rate 0.75% among 370,000; in the data active means inhibition above about 21%;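 further: UHRF1 SRA domain binding a hemimethylated CpG hairpin DNA probe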
Target sequence (Q96T88 whole entry, looked up, the tested form may be a part): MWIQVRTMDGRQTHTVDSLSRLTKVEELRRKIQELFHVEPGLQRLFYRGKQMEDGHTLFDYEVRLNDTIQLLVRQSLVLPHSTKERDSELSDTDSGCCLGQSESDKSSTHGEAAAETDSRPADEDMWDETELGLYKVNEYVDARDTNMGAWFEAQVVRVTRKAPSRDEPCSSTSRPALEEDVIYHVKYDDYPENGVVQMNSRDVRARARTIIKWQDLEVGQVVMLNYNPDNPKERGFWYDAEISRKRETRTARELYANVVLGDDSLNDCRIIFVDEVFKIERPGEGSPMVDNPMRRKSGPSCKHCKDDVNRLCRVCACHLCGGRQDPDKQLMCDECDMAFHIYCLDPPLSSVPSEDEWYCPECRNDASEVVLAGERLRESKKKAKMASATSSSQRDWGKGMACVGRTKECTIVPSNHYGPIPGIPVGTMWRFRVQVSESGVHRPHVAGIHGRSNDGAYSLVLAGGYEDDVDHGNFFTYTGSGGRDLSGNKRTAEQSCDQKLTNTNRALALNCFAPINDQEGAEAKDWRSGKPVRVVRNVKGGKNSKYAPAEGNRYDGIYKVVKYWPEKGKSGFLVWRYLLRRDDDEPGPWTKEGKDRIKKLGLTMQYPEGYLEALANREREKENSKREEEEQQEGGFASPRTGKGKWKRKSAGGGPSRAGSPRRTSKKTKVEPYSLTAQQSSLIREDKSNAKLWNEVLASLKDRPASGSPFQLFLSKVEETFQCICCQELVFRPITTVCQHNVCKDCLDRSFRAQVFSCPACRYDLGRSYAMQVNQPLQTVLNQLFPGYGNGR
PRMT1 inh: blocks human protein arginine methyltransferase 1 | Q99873 | recombinant PRMT1, activity-based probe fluorescence polarization | inhibition, % at 2.79 µM | hit rate 1.3% among 370,000 | AID 652257;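 active means inhibition above about 21% made by adding two undisclosed values, limit read from the data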
TDP2 absorb: blocks human TDP2 phosphodiesterase activity; O95551; recombinant TDP2, T5PNP hydrolysis, p-nitrophenol absorbance 415 nm; inhibition, % at 12.8 µM; hit rate 0.34% among 370,000; AID 720702;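 active means inhibition above the mean of all tested compounds plus 3 SD, set per campaign, cut at about 25% in these data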
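Read-out basis: percent inhibition. System: recombinant human TDP2. Buffer or medium: Mg2+-containing Tris-HCl buffer, pH 7.5. Repeats: single replicate. Timing: reaction 2 h, 37 °C. Benchmarks: high control without enzyme, low control DMSO plus TDP2. Probe or stimulus: 5 mM T5PNP. Doses: 12.8 µM only. Measured by: epi absorbance of p-nitrophenol freed from T5PNP by hydrolysis.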
SIAE inh: blocks human sialic acid acetylesterase | Q9HAT2 | SIAE FP-Rh probe binding, fluorescence polarization | inhibition, % at 9.66 µM | hit rate 0.69% among 370,000 | AID 1053197;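 active means inhibition above a cutoff: mean of compounds within the control limits plus 3 SD of those, cut at about 17% in these data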
MBD2 inh: inhibitors of human MBD2 binding to methylated oligonucleotide. hit rate 0.31% among 370,000. Q9UBB5. inhibition, % at 4.4 µM. TR-FRET; in the data active means inhibition above about 13%
LEDGF integ inh: blocks HIV-1 LEDGF/p75-dependent DNA integration. inhibition, % at 3.7 µM. hit rate 0.64% among 370,000. TR-FRET IN-LEDGF/p75 DNA integration, Eu/Cy5;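 active means inhibition above the screen-wide mean plus 3 SD, cut at about 13% in these data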;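 further: signal is the Cy5 over europium emission ratio at 671 and 618 nm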
Large screens that a line does not name were inactive. The list is not random: actives were taken first. Their share in the collection is about 3.3%.

COc1ccc(NC(=O)NNC(=O)CCc2ccc(O)c(O)c2)cc1OC	PRMT1 inh 23
O=C(Nc1ccc(F)cc1)OC1CC2CC1[C@H]1CCCCN1C2 (stereo not given in full)	none
CCCC1OC23CCCCC2C(C#N)(C(=N)O3)C1(C#N)C#N (stereo not given)	none
CCOC(=O)c1c(C)[nH]c(C2=NNC(=Nc3ccccc3)SC2)c1C	none
Clc1cccc(CNc2ccn3nc(-c4ccco4)cc3n2)c1	PRMT1 inh 22.8
O=C(CCCN1C(=O)/C(=C/c2ccccc2Cl)SC1=S)NCCCN1CCOCC1	PRMT1 inh 24
CCOC(=O)c1oc2ccc(CNC(C)(C)C)c(Cl)c2c1C	UHRF1 binding 97
Cc1sc2ccc3sccc3c2[n+]1C	PRMT1 inh 77
COc1ccc(-n2c(SCC(=O)NNC(=S)Nc3ccc(C)cc3)nnc2-c2ccccc2)cc1	none
O=C1CCC/C=C\C[C@@H](CC(=O)N(CCO)Cc2ccccc2)C(=O)N[C@H](c2ccccc2)CO1	UHRF1 binding 22
COc1ccccc1C(=O)CSc1n[nH]c(N)n1	none
COC(=O)[C@]12C[C@H](CC(=O)N3CCSCC3)C(=O)N(Cc3ccc(Cl)cc3Cl)C1=C[C@H](C1CCCC1)O[C@@H]2C	none
CC(C)Cn1c(=O)cc(N2CCN(c3cccc(C(F)(F)F)c3)CC2)[nH]c1=O	none
Oc1ccccc1C1Nc2cccc3cccc(c23)N1	none
Cc1ccc(S(=O)(=O)Nc2ccc(O)c3cccnc23)cc1	PRMT1 inh 21
CCCCOc1ccc(-c2nc(=S)[nH][nH]2)cc1	PRMT1 inh 22.2
CCN(CC)C(=S)SCC(=O)c1ccccc1	none
CCn1c2ccccc2c2cc(NC(=O)C(=O)N3CCOCC3)ccc21	UHRF1 binding 22.9
CC(NCC1COc2ccccc2O1)C(=O)NCc1ccccc1 (stereo not given)	UHRF1 binding 25
O=C1N(c2ccccc2)CCN1c1ccccc1	none
Cc1ccnc2nc(C(=O)Nc3ccc4c(c3)OCO4)nn12	UHRF1 binding 23.0
CCOC(=O)c1c(C)[nH]c(C=Nc2ccc(OC)cc2)c1O	PRMT1 inh 21.7
COC(=O)[C@]12C[C@H](CC(=O)N3CCOCC3)C(=O)N(CCC3=CCCCC3)C1=C[C@H](C(C)C)O[C@@H]2C1CC1	none
CN(C(=S)Nc1ccc(SC(F)F)cc1)c1ccc(O)cc1	PRMT1 inh 29.7
CN(C(=S)Nc1ccccc1)c1ccccc1	none
CC(=O)OCC1=C(C(=O)O)N2C(=O)[C@@H](NC(=O)CSc3ccncc3)[C@H]2SC1	none
Cc1cc(N2CCN(C(=O)OC(C)(C)C)C[C@H]2C)ccc1N1C[C@@H](C)O[C@@H](C)C1	none
CSc1ccc(S(=O)(=O)NCC(=O)OCC(=O)NCCc2ccccc2)cc1[N+](=O)[O-]	none
O=C(CCc1ccccc1)N[C@H]1[C@H](OCc2ccccc2)CCC[C@@]12C(=O)N(Cc1ccccc1)c1ccccc12	none
S=c1nc(-c2sccc2OCc2ccc(Cl)cc2Cl)[nH][nH]1	PRMT1 inh 25
CSc1ccc(/C=C2\C(=N)N3N=C(CC(=O)N4CCOCC4)SC3=NC2=O)cc1	none
O=C(NCc1ccc(F)cc1)c1ccc(NC(=O)C2CCCO2)cc1 (stereo not given)	UHRF1 binding 38
CC(=O)Oc1ccc(C(=O)Cc2ccc3ccccc3n2)c(O)c1C	none
O=C(CCc1ccccc1)OCC(=O)c1ccc([N+](=O)[O-])cc1	none
CCN(CC)CCCN1C=C2C(=O)C(C)(OC(=O)CCC(=O)OC)C(=O)C=C2C=C1C1CC1 (stereo not given)	none
O=C(Oc1ccccc1)c1ccc(NC(=O)c2ccco2)cc1	PRMT1 inh 24
CCCCN1C(=O)C(=O)NC[C@@H]1CC1CCCCC1	UHRF1 binding 48
